For assay [1], the system named is DU-145. Briefly: Cytotoxicity against human DU145 cells. The format is functional, cell-based. In outline:
(§1)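 SRB assay. 5000 cells/well were seeded in medium with 10% serum and left 18-20 h at 5% CO2 to adhere. Final compound 0 to 100 μM for 48 h at 37 °C; DMSO vehicle, doxorubicin positive control. Cells fixed in 10% TCA 1 h at 4 °C, stained 30 min with 0.057% SRB, washed with 1% acetic acid. Dye solubilised in 10 mM Tris base, A510 read, IC50 derived.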

A further assay has as its system A549. Briefly: Cytotoxicity against human A549 cells. The format is functional, cell-based. In outline: as §1
Another assay concerns HeLa. Kind of assay: Cytotoxicity against human HeLa cells. The format is functional, cell-based. A digest of the protocol:
as §1

For a further assay, the system named is MCF7. Briefly: Cytotoxicity against human MCF7 cells. The format is functional, cell-based. In outline:
as §1

In assay [2] the test system is DU-145. Kind of assay: Induction of apoptosis in human DU145 cells assessed as caspase-9 activation using Ac-LEHD-AFC as substrate after 48 hrs by fluorometric analysis. It is filed as functional, cell-based. A digest of the protocol:
(§2)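 DU145 exposed to several concentrations for 48 h; DMSO negative, doxorubicin positive control. Cells lysed in 50 mM HEPES, 5 mM CHAPS, 5 mM DTT, pH 7.5. Lysate incubated with substrate in 20 mM HEPES pH 7.5, 0.1% CHAPS, 2 mM EDTA, 5 mM DTT for 2 h at 37 °C. AMC read at ex/em 380/460 nm (caspase-3), AFC at 400/505 nm (caspase-9). Values normalised to Bradford protein and expressed relative to DMSO; triplicates, means.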

The test system of assay [3] is DU-145. Briefly: Cell cycle arrest in human DU145 cells assessed as accumulation at G2/M phase at 25 uM after 48 hrs by propidium iodide staining-based flow cytometric analysis (reference value: 23.09%). The format is functional. In general terms: A flow cytometer gives signals particle by particle.
The test system of assay [4] is DU-145. Kind of assay: Cell cycle arrest in human DU145 cells assessed as accumulation at G2/M phase at 5 uM after 48 hrs by propidium iodide staining-based flow cytometric analysis (reference value: 23.09%). It is filed as functional.
Assay [5] has as its system DU-145. Briefly: Cell cycle arrest in human DU145 cells assessed as accumulation at G0/G1 phase at 5 uM after 48 hrs by propidium iodide staining-based flow cytometric analysis (reference value: 70.54%). It is filed as functional.
Assay [6] deals with DU-145. Kind of assay: Cell cycle arrest in human DU145 cells assessed as accumulation at G0/G1 phase at 20 uM after 48 hrs by propidium iodide staining-based flow cytometric analysis (reference value: 70.54%). It is filed as functional.
Assay [7] deals with DU-145. Kind of assay: Induction of senescence in human DU145 cells at 5 to 25 uM after 48 hrs by SA-beta-gal staining-based microscopic analysis. It is filed as functional, cell-based. A digest of the protocol: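 DU145 in 24-well plates treated for 48 h. Cells washed with PBS and fixed 5 min at room temperature in 2% formaldehyde/0.2% glutaraldehyde. Stained overnight at 37 °C in 40 mM citric acid/Na phosphate (pH 6.0), 5 mM each ferro- and ferricyanide, 150 mM NaCl, 2 mM MgCl2, 1 mg/ml X-gal. Positive cells observed and photographed by microscopy.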

Assay [8] concerns DU-145. Briefly: Cell cycle arrest in human DU145 cells assessed as accumulation at G0/G1 phase at 10 uM after 48 hrs by propidium iodide staining-based flow cytometric analysis (reference value: 70.54%). It is filed as functional.
For assay [9], the system named is DU-145. Briefly: Cell cycle arrest in human DU145 cells assessed as accumulation at S phase at 5 uM after 48 hrs by propidium iodide staining-based flow cytometric analysis (reference value: 5.77%). The format is functional.
In assay [10] the test system is DU-145. Kind of assay: Induction of apoptosis in human DU145 cells assessed as caspase-3 activation using Ac-DEVD-AMC as substrate after 48 hrs by fluorometric analysis. The format is functional, cell-based. A digest of the protocol:
as §2

Assay [11] deals with DU-145. Kind of assay: Cell cycle arrest in human DU145 cells assessed as accumulation at G2/M phase at 10 uM after 48 hrs by propidium iodide staining-based flow cytometric analysis (reference value: 23.09%). The format is functional.
Assay [12] deals with DU-145. Briefly: Cell cycle arrest in human DU145 cells assessed as accumulation at G2/M phase at 20 uM after 48 hrs by propidium iodide staining-based flow cytometric analysis (reference value: 23.09%). The format is functional.
In assay [13] the test system is DU-145. Kind of assay: Cell cycle arrest in human DU145 cells assessed as accumulation at G0/G1 phase at 15 uM after 48 hrs by propidium iodide staining-based flow cytometric analysis (reference value: 70.54%). The format is functional.
In assay [14] the test system is DU-145. Kind of assay: Cell cycle arrest in human DU145 cells assessed as accumulation at S phase at 25 uM after 48 hrs by propidium iodide staining-based flow cytometric analysis (reference value: 5.77%). The format is functional.
For assay [15], the system named is DU-145. Kind of assay: Cell cycle arrest in human DU145 cells assessed as accumulation at G2/M phase at 15 uM after 48 hrs by propidium iodide staining-based flow cytometric analysis (reference value: 23.09%). The format is functional.
In assay [16] the test system is DU-145. Kind of assay: Cell cycle arrest in human DU145 cells assessed as accumulation at G0/G1 phase at 25 uM after 48 hrs by propidium iodide staining-based flow cytometric analysis (reference value: 70.54%). It is filed as functional.
Assay [17] relates to DU-145. Briefly: Cytotoxicity against human DU145 cells assessed as inhibition of colony formation on soft agar media after 9 days by crystal violet staining-based microscopic analysis. It is filed as functional, cell-based. A digest of the protocol: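 Soft agar assay. Base layer was 0.5% agar in growth medium with 10% serum. On top, 2.5×10^4 DU145 cells were set in 0.35% agar containing compound (0–25 μM). Medium plus compound replenished every 3 days for 9 days. Stained with 0.005% crystal violet, then colonies photographed and counted under a microscope.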

For assay [18], the system named is DU-145. Briefly: Cell cycle arrest in human DU145 cells assessed as accumulation at S phase at 15 uM after 48 hrs by propidium iodide staining-based flow cytometric analysis (reference value: 5.77%). The format is functional.
Assay [19] concerns DU-145. Briefly: Cell cycle arrest in human DU145 cells assessed as accumulation at S phase at 10 uM after 48 hrs by propidium iodide staining-based flow cytometric analysis (reference value: 5.77%). It is filed as functional.
The subject of assay [20] is DU-145. Briefly: Induction of apoptosis in human DU145 cells assessed as change in mitochondrial membrane potential at 8.5 to 20 uM after 24 hrs by JC-1 dye-based assay. It is filed as functional, cell-based. A digest of the protocol:
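DU145 seeded in 24-well plates and left 18 h at 37 °C, 5% CO2, then treated for 24 h, DMSO control. Stained with JC-1 working solution (stock mixed 1:1 with growth medium) for 20 min at 37 °C. Washed twice with medium, then red (aggregate) versus green (monomer) fluorescence viewed by microscopy.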

Assay [21] relates to DU-145. Briefly: Cytotoxicity against human DU145 cells assessed as change in cell morphology at 5 to 25 uM after 48 hrs by microscopic analysis. It is filed as functional, cell-based. In outline:
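DU145 cells seeded in 24-well plates and left 18-20 h, then exposed to increasing concentrations for 48 h with a DMSO comparison. Morphology examined and imaged by light microscopy.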

Assay [22] relates to DU-145. Kind of assay: Cell cycle arrest in human DU145 cells assessed as accumulation at S phase at 20 uM after 48 hrs by propidium iodide staining-based flow cytometric analysis (reference value: 5.77%). The format is functional.

Activity calls are given as the source filed them. The rule behind the calls is not given here.

By IC50 is commonly meant the midpoint of a concentration-inhibition curve. A high value points to lower potency. For the compound `COc1cccc2c1C(=O)c1c(O)c3c(c(O)c1C2=O)C[C@@](O)(C(=O)CO)C[C@@H]3O[C@H]1C[C@H](N)[C@H](O)[C@H](C)O1` [DOXORUBICIN], the 50% inhibitory concentration (IC50) is 6.7 µM in the assay with DU-145 [1], 8.4 µM in the assay with A549 and 10.9 µM in the assay with HeLa.
With `COc1ccc([C@@H]2[C@H](CO)OC(=O)N2c2ccc(N3CCOCC3)c(F)c2)cc1`, the IC50 in the assay with DU-145 [1] worked out at 38.5 µM; in the assay with A549, 43.2 µM; in the assay on MCF7, 36.1 µM; with HeLa, 35.9 µM.
The matching figures for `COc1ccc([C@@H]2[C@H](COC(=O)c3ccccc3)OC(=O)N2c2ccc(N3CCOCC3)c(F)c2)cc1`: 30.8 µM, 24.8 µM, 69.4 µM and 19.2 µM.
The matching figures for `COc1ccc([C@@H]2[C@@H](CCO)OC(=O)N2c2ccc(N3CCOCC3)c(F)c2)cc1`: 69.5 µM, 30.3 µM, greater than 100 µM and 43.2 µM.
As to `COc1ccc([C@@H]2[C@@H](CN)OC(=O)N2c2ccc(N3CCOCC3)c(F)c2)cc1`, the half-inhibitory concentration (IC50) is 33 µM in the assay with DU-145 [1], 21.2 µM with A549, greater than 100 µM with MCF7 and greater than 100 µM in the assay on HeLa.
Take `CC[C@H]1OC(=O)N(c2ccc(N3CCOCC3)c(F)c2)[C@@H]1c1ccc(OC)cc1`: the Activity entry is “Dose-dependent effect” with DU-145 [2]; 6.54% with DU-145 [3]; 19.45% in the assay on DU-145 [4]; 75.65% with DU-145 [5]; 80.5% with DU-145 [6]; 75.29% in the assay with DU-145 [8]. The Activity was 4.61% with DU-145 [9]; “Dose-dependent effect” in the assay with DU-145 [10]; 20.49% in the assay on DU-145 [11]; 16.19% in the assay on DU-145 [12]; 79.14% with DU-145 [13]; 0.79% in the assay on DU-145 [14]. For the same compound, the Activity in the assay on DU-145 [15] is 16.7%; in the assay with DU-145 [16], 91.11%; in the assay on DU-145 [18], 3.56%; in the assay with DU-145 [19] it was 3.85%; in the assay with DU-145 [22], 1.93%. For the same compound, the IC50 in the assay on DU-145 [1] is 9.47 µM; in the assay on A549, 13.4 µM; in the assay on MCF7, greater than 100 µM; in the assay on HeLa, 23.3 µM. In addition, the outcome in the assay with DU-145 [7], in the assay with DU-145 [20] and in the assay on DU-145 [21] was Active. Besides, the inhibition entry in the assay with DU-145 [17] was “Dose-dependent effect”.
As to `C=CC(=O)OCCC(=O)OC[C@@H]1OC(=O)N(c2ccc(N3CCOCC3)c(F)c2)[C@@H]1c1ccc(OC)cc1`, the IC50 with DU-145 [1] was 31.8 µM; in the assay with A549 it was 42.4 µM; in the assay on MCF7, 61.5 µM; in the assay with HeLa it was 28.6 µM.
The like results for `COc1ccc([C@H]2NC(=O)O[C@@H]2CO)cc1` were, in that order, 40.6 µM, 31.2 µM, greater than 100 µM and 56.7 µM.
In the case of `COc1ccc([C@H]2NC(=O)O[C@H]2CO)cc1`, the IC50 was 46.5 µM in the assay on DU-145 [1], 25.5 µM in the assay on A549, 82.4 µM in the assay on MCF7 and 26 µM in the assay on HeLa.
The like results for `C=C[C@H]1OC(=O)N(c2ccc(N3CCOCC3)c(F)c2)[C@@H]1c1ccc(OC)cc1` were, in that order, 48.2 µM, 24.4 µM, 70 µM and 48.6 µM.
The matching figures for `COc1ccc([C@@H]2[C@@H](CNC(C)=O)OC(=O)N2c2ccc(N3CCOCC3)c(F)c2)cc1`: 26.8 µM, 54.4 µM, greater than 100 µM and 51.3 µM.
The like results for `C=CC(=O)OCCC(=O)OC[C@H]1OC(=O)N(c2ccc(N3CCOCC3)c(F)c2)[C@@H]1c1ccc(OC)cc1` were, in that order, 8.69 µM, 14.2 µM, 38.2 µM and 42.7 µM.
Turning to `COc1ccc([C@@H]2[C@@H](COC(=O)c3ccccc3)OC(=O)N2c2ccc(N3CCOCC3)c(F)c2)cc1`, the IC50 in the assay on DU-145 [1] was found to be 21.1 µM; in the assay on A549, 23.9 µM; with MCF7, 74 µM; in the assay with HeLa, 57.6 µM.
The matching figures for `C=C[C@H]1OC(=O)N[C@@H]1c1ccc(OC)cc1`: 32.8 µM, 21.3 µM, greater than 100 µM and 39.8 µM.
The like results for `COc1ccc([C@@H]2[C@@H](CO)OC(=O)N2c2ccc(N3CCOCC3)c(F)c2)cc1` were, in that order, 24.9 µM, 24.6 µM, greater than 100 µM and 86.6 µM.

For the origin of these results see ChEMBL document CHEMBL3259809, “Oxazolidinone derivatives: cytoxazone-linezolid hybrids induces apoptosis and senescence in DU145 prostate cancer cells” (Eur J Med Chem, 2014).
